Laboratory results taken from ChEMBL document CHEMBL1153422, “N6-Cycloalkyl- and N6-bicycloalkyl-C5'(C2')-modified adenosine derivatives as high-affinity and selective agonists at the human A1 adenosine receptor with antinociceptive effects in mice” (J Med Chem, 2009).
Activity calls are given as the source filed them. The rule behind the calls is not given here.

Assays:
[1] = molecular target: T1, Adenosine receptor A2b (Homo sapiens, UniProt P29275); assay: Agonist activity at human adenosine A2B receptor expressed in CHO cells assessed as inhibition of NECA-stimulated adenylyl cyclase activity; type: functional, cell-based
T1 sequence (P29275 whole entry): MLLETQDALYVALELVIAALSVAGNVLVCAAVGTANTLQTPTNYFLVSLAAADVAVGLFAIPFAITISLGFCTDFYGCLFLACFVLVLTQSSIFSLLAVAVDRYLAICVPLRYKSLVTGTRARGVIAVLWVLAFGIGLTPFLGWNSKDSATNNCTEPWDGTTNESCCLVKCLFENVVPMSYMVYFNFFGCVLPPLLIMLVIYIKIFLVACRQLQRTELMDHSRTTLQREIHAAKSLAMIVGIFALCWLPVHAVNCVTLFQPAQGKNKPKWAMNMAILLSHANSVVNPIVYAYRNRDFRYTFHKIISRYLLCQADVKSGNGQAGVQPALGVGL
Summary of the method: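 Membranes from CHO cells stably expressing human A2B receptor; inhibition of NECA-stimulated adenylyl cyclase activity measured, IC50 converted to Ki; curves fitted by nonlinear regression.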

[2] = molecular target: Adenosine receptor A2a (Homo sapiens, UniProt P29274); assay: Displacement of [3H]NECA from human recombinant adenosine A2A receptor expressed in CHO cells; type: cell-based
Chain of Adenosine receptor A2a (P29274 whole entry): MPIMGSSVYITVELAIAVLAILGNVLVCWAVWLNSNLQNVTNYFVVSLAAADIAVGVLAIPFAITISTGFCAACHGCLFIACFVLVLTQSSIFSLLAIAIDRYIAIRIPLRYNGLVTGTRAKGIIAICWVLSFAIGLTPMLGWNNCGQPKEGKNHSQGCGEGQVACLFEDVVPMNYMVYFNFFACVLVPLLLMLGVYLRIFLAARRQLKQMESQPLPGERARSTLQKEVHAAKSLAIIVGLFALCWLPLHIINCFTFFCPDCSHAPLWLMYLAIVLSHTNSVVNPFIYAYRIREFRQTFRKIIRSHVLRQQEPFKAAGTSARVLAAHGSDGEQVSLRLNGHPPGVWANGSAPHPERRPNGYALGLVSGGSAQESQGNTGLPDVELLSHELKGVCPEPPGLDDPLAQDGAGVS
Summary of the method: (§1)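 Competition binding on membranes from CHO cells stably transfected with individual human adenosine receptor subtypes; radioligands 1 nM [3H]CCPA (A1), 30 nM [3H]NECA (A2A), 1 nM [3H]HEMADO (A3); Ki from nonlinear curve fitting; selectivity as Ki ratio.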

[3] = molecular target: T2, Adenosine receptor A1 (Homo sapiens) (UniProt P30542); assay: Agonist activity human recombinant adenosine A1 receptor expressed in CHO cells assessed as inhibition of forskolin-stimulated adenylyl cyclase activity; type: functional, cell-based
T2 sequence (whole entry): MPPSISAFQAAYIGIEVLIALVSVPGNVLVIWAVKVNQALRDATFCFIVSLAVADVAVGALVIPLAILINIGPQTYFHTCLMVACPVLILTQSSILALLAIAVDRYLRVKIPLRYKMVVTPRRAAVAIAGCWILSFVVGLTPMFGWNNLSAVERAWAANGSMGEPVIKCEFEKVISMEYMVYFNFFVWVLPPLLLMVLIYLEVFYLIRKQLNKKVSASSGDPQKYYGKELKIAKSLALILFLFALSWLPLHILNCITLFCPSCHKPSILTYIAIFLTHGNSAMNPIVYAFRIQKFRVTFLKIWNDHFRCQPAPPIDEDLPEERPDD
Summary of the method: (§2)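 CHO cells stably transfected with human receptor (A1 or A3); cyclase activity stimulated by 10 µM forskolin taken as 100%; percentage activity remaining after agonist-mediated inhibition reported; means ± SEM of three independent experiments.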

[4] = system: Mus musculus; assay: Analgesic activity in ip dosed mouse assessed as reduction of formalin-induced late nociceptive behavior administered 10 mins before formalin challenge measured every 5 mins for 60 mins; type: functional, organism-based
Summary of the method: (§3)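 Mice, n = 8-10 per group, randomly assigned; drug or vehicle (0.9% NaCl) given i.p. 10 min before 1.25% formalin in saline (30 µL) into dorsal hind paw; DPCPX 3 mg/kg i.p. co-administered where stated. Lifting, licking, shaking, flinching timed every 5 min for 60 min; early phase 0-7 min, late 15-60 min; mean ± SEM.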

[5] = molecular target: T3, Adenosine receptor A3 (Homo sapiens, UniProt P0DMS8); assay: Displacement of [3H]HEMADO from human recombinant adenosine A3 receptor expressed in CHO cells; type: cell-based; summary of the method: as §1
T3 sequence (P0DMS8 whole entry): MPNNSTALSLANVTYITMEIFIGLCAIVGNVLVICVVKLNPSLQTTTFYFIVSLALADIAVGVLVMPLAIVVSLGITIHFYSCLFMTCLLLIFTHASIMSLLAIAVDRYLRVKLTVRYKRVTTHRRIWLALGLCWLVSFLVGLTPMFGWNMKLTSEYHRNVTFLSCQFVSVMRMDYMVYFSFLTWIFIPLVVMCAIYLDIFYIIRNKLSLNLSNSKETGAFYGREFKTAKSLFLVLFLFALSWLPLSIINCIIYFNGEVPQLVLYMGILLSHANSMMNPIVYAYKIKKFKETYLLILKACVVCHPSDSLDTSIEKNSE

[6] = molecular target: T4, Adenosine receptor A3 (Homo sapiens) (UniProt P0DMS8); assay: Antagonist activity at human recombinant adenosine A3 receptor expressed in CHO cells assessed as inhibition of forskolin-stimulated adenylyl cyclase activity; type: functional, cell-based
T4 sequence (whole entry): T3 sequence (P0DMS8 whole entry)

[7] = Lipophilicity log P of the compound; type: physicochemical; settings: octanol/water
[8] = molecular target: Adenosine receptors; A1 & A3 (Homo sapiens) (UniProt P30542+P0DMS8); assay: Selectivity of Ki for human recombinant adenosine A3 receptor to Ki for human recombinant adenosine A1 receptor; summary of the method: as §1
[9] = organism: Homo sapiens; assay: Selectivity of Ki for human recombinant adenosine A2A receptor to Ki for human recombinant adenosine A1 receptor; summary of the method: as §1
[10] = molecular target: T5, Adenosine receptor A1 (Homo sapiens, UniProt P30542); assay: Displacement of [3H]CCPA from human recombinant adenosine A1 receptor expressed in CHO cells; type: cell-based
T5 sequence (P30542 whole entry): T2 sequence (whole entry)

[11] = molecular target: T4, Adenosine receptor A3 (Homo sapiens); assay: Agonist activity human recombinant adenosine A3 receptor expressed in CHO cells assessed as inhibition of forskolin-stimulated adenylyl cyclase activity; type: functional, cell-based; summary of the method: as §2
[12] = system: Mus musculus; assay: Analgesic activity in mouse assessed as reduction of formalin-induced early nociceptive behavior at 2 mg/kg, ip administered 10 mins before formalin challenge measured every 5 mins for 60 mins in presence of adenosine A1 receptor antagonist DPCPX; type: functional, organism-based; design: dose 2 mg/kg; summary of the method: as §3
[13] = system: Mus musculus; assay: Analgesic activity in mouse assessed as reduction of formalin-induced late nociceptive behavior at 2 mg/kg, ip administered 10 mins before formalin challenge measured every 5 mins for 60 mins in presence of adenosine A1 receptor antagonist DPCPX; type: functional, organism-based; design: dose 2 mg/kg; summary of the method: as §3

SMILES | Ki [1] [nM] | Ki [2] [nM] | Activity [3] | Ki [5] [nM] | Ratio Ki [8] | Ratio Ki [9] | Ki [10] [nM] | Activity [11] | Activity [4] | Activity [6] | logP [7] | Activity [12] | Activity [13]
O[C@@H]1[C@H](O)[C@@H](CCl)O[C@H]1n1cnc2c(NC3CC4CCC3C4)ncnc21 (mixture of isomers) | 2740 | 1340 | Active | 1290 |  |  |  |  | Dose-dependent effect | Active | 1.04 |  | 
C[C@@]1(O)[C@H](O)[C@@H](CCl)O[C@H]1n1cnc2c(NC3CCCC3)ncnc21 | > 10000 | > 100000 |  | 6740 | 237 | > 3520 | 28.4 |  |  |  |  |  | 
C[C@@]1(O)[C@H](O)[C@@H](CO)O[C@H]1n1cnc2c(NC3CC4CCC3C4)nc(Cl)nc21 (mixture of isomers) | > 10000 | 11800 |  | 4490 | 645 | 1700 | 6.96 |  |  |  |  |  | 
O[C@@H]1[C@H](O)[C@@H](CCl)O[C@H]1n1cnc2c(NC3CCCC3)nc(Cl)nc21 | 4830 | 2160 | Active | 417 | 267 | 1380 | 1.56 |  |  |  |  |  | 
C[C@@]1(O)[C@H](O)[C@@H](CCl)O[C@H]1n1cnc2c(NC3CCCC3)nc(Cl)nc21 | > 10000 | 16200 |  | 3030 | 237 | 1770 | 12.8 |  |  |  |  |  | 
OC[C@H]1O[C@@H](n2cnc3c(NC4CC5CCC4C5)ncnc32)[C@H](O)[C@@H]1O (mixture of isomers) | 4930 | 1270 | Active | 101 | 187 | 2350 | 0.54 | Active |  |  | -0.14 |  | 
O[C@@H]1[C@H](O)[C@@H](CCl)O[C@H]1n1cnc2c(NC3CC4CCC3C4)nc(Cl)nc21 (mixture of isomers) | > 10000 | 2050 | Active | 1410 | 875 | 1270 | 1.61 |  |  |  |  |  | 
C[C@@]1(O)[C@H](O)[C@@H](CO)O[C@H]1n1cnc2c(NC3CC4CCC3C4)ncnc21 (mixture of isomers) | > 10000 | 8780 | Active | 2520 | 616 | 2150 | 4.09 |  |  |  |  |  | 
O[C@@H]1[C@H](O)[C@@H](CSc2ccccc2F)O[C@H]1n1cnc2c(NC3CCOC3)ncnc21 (some centres not stated) | > 10000 | 18900 |  | 746 | 3 | 76 | 250 |  |  |  |  |  | 
OC[C@H]1O[C@@H](n2cnc3c(NC4CC5CCC4C5)nc(Cl)nc32)[C@H](O)[C@@H]1O (mixture of isomers) | > 10000 | 797 | Active | 129 | 182 | 1120 | 0.71 |  |  |  |  |  | 
CCCn1c(=O)c2[nH]c(C3CCCC3)nc2n(CCC)c1=O |  |  |  |  |  |  |  |  |  |  |  | inactive | inactive
C[C@@]1(O)[C@H](O)[C@@H](CCl)O[C@H]1n1cnc2c(NC3CC4CCC3C4)ncnc21 (mixture of isomers) | > 10000 | 24000 |  | 11600 | 1270 | 2630 | 9.13 |  |  |  |  |  | 
O[C@@H]1[C@H](O)[C@@H](CSc2ccccc2F)O[C@H]1n1cnc2c(NC3CCCC3)nc(Cl)nc21 | > 10000 | 2190 |  | 479 | 2 | 8 | 258 |  |  |  |  |  | 

More lines, main results first:

Ki [1] [nM] | Ki [2] [nM] | Activity [3] | Ki [5] [nM] | Ratio Ki [8] | Ratio Ki [9] | Ki [10] [nM] | Activity [11] | SMILES | Activity [4] | Activity [6] | logP [7] | Activity [12] | Activity [13]
> 10000 | > 100000 |  | 3480 | 3 | > 94 | 1060 |  | C[C@@]1(O)[C@H](O)[C@@H](CSc2ccccc2F)O[C@H]1n1cnc2c(NC3CC4CCC3C4)ncnc21 (mixture of isomers) |  |  |  |  | 
3210 | 837 | Active | 376 | 637 | 1470 | 0.59 |  | O[C@@H]1[C@H](O)[C@@H](CCl)O[C@H]1n1cnc2c(NC3CCCC3)ncnc21 |  | Active |  |  | 
 |  |  |  |  |  |  | Active | OC[C@H]1O[C@@H](n2cnc3c(NC4CCCC4)ncnc32)[C@H](O)[C@@H]1O |  |  |  |  | 
> 10000 | > 100000 |  | 4350 | 1.5 | > 34 | 2970 |  | C[C@@]1(O)[C@H](O)[C@@H](CSc2ccccc2F)O[C@H]1n1cnc2c(NC3CC4CCC3C4)nc(Cl)nc21 (mixture of isomers) |  |  |  |  | 
> 10000 | > 100000 |  | 1440 | 0.9 | > 60 | 1680 |  | C[C@@]1(O)[C@H](O)[C@@H](CSc2ccccc2F)O[C@H]1n1cnc2c(NC3CCCC3)ncnc21 |  |  |  |  | 
> 10000 | 5170 |  | 296 | 5 | 80 | 64.7 |  | O[C@@H]1[C@H](O)[C@@H](CSc2ccccc2F)O[C@H]1n1cnc2c(NC3CCCC3)ncnc21 |  |  |  |  | 
> 10000 | 31600 |  | 5900 | 644 | 3450 | 9.16 |  | C[C@@]1(O)[C@H](O)[C@@H](CCl)O[C@H]1n1cnc2c(NC3CC4CCC3C4)nc(Cl)nc21 (mixture of isomers) |  |  |  |  | 
> 10000 | > 100000 |  | 1150 | 0.5 | > 47 | 2150 |  | C[C@@]1(O)[C@H](O)[C@@H](CSc2ccccc2F)O[C@H]1n1cnc2c(NC3CCCC3)nc(Cl)nc21 |  |  |  |  | 
